In brackets after ≈: the same amount, converted by molar mass. Bounds are passed on as bounds.

The test system of data set [1] is Mycobacterium tuberculosis. The experiment in a line: Antimicrobial activity against Mycobacterium tuberculosis H37Rv expressing GFP supplemented with casitone/glucose/tyloxapol assessed as reduction in bacterial growth measured on day 14. Type of data set: functional. The settings on record: 336 h, time 14 day. Summed up: (§1)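 Line 1 medium is 7H9 with ADC and 0.05% Tween80. Line 2 medium is 7H9 with 0.03% casitone, 0.4% glucose and 0.05% tyloxapol. Incubated at 37 °C, 5% CO2, humidified. Fluorescence (ex 485/em 520) read at day 14 and normalised to rifampicin (2× MIC) and 5% DMSO controls. MIC90 is the lowest concentration giving >90% inhibition.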

The test system of data set [2] is Mycobacterium tuberculosis. Description: Antimicrobial activity against Mycobacterium tuberculosis H37Rv expressing GFP supplemented with albumin/dextrose/catalase/glucose/tween80 assessed as reduction in bacterial growth measured on day 14. Format: functional. The settings on record: 336 h, time 14 day. Put shortly: as §1
The nature of data set [3]: Lipophilicity, log P of the compound in octanol/buffer incubated for 2 hrs under shaking condition by shake flask based HPLC-UV method. Type of data set: physicochemical. Put shortly:
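LogD at pH 7.4 by miniaturised shake-flask in deep-well plates. Compound partitioned between equal volumes of 1-octanol and PBS pH 7.4, shaken vigorously 2 h at 25 °C. Phases separated, each analysed by HPLC-UV with diode array detection. LogD calculated from peak areas in octanol and buffer.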

Data set [4] can be described thus: Metabolic stability in rat liver microsome assessed as parent compound remaining after 30 mins by LC-MS/MS analysis. Particulars: liver microsomes, read-out: Stability. Type of data set: ADME. Summed up: (§2)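 Compound at 1 µM incubated with liver microsomes at 0.4 mg/mL, 37 °C for 30 min. Human microsomes were mixed gender, rat were male IGS, mouse were male CD1. Quenched with ice-cold acetonitrile containing internal standard and centrifuged. Parent disappearance measured by LC-MS/MS, with half-life and clearance from standard equations.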
In general terms: Liver microsomes are vesicles of endoplasmic reticulum, rich in cytochrome P450 enzymes.

A short description of data set [5]: Metabolic stability in CD-1 mouse liver microsome assessed as parent compound remaining after 30 mins by LC-MS/MS analysis. Format: ADME. Particulars: liver microsomes, read-out: Stability. Put shortly:
as §2

Data set [6] in a line: Aqueous solubility of compound in PBS at pH6.5 incubated for 24 hrs by shake-flask method. Particulars: pH 6.5. Format: physicochemical. Summed up: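 Miniaturised shake-flask, 96-well: 4 µL of 10 mM DMSO stock dried down, then phosphate-buffered saline pH 6.5 added; shaken 24 h at 25 °C, centrifuged 3500 g for 15 min. Supernatant quantified by HPLC-DAD against a 10–220 µM calibration curve prepared in DMSO.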

In data set [7] the test system is Mycobacterium tuberculosis. The experiment in a line: Antitubercular activity against Mycobacterium tuberculosis H37Rv assessed as reduction in microbial growth measured for 14 days. Type of data set: functional. Particulars: 336 h, time 14 day. Put shortly: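 Strains were H37Rv, the fluoroquinolone-resistant GyrA G88C mutant, and the dprE1 P116S and C387S mutants. All were cultured in standard Middlebrook 7H9 with ADC supplement.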

A short description of data set [8]: Metabolic stability in rat liver microsome assessed as intrinsic clearance measured for 30 mins by LC-MS/MS analysis. Format: ADME. The settings on record: liver microsomes, read-out: CLH. Summed up: as §2
Data set [9] is described as follows: Cytotoxicity against HEK293 cells assessed as reduction in cell viability incubated for 20 hrs by resazurin staining based assay. Format: toxicity. Particulars: human. Put shortly: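 HEK-293 cells grown in DMEM with 10% FBS, seeded at 5×10^3 cells/well into compound-containing plates, 20 h at 37 °C, 5% CO₂. Resazurin added for a further 3 h, fluorescence read at ex 560/em 590 nm. CC₅₀ from sigmoidal dose-response fit (variable top, bottom, slope) of inhibition vs log concentration. Highest concentration tested 32 µg/mL.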
For orientation: The colour change of resazurin is a common sign of viable cells or microbes.

Data set [10] can be described thus: Metabolic stability in CD-1 mouse liver microsome assessed as intrinsic clearance measured for 30 mins by LC-MS/MS analysis. Type of data set: ADME. The settings on record: liver microsomes, read-out: CLH. Put shortly: as §2
Data set [11] is described as follows: Metabolic stability in human liver microsome assessed as parent compound remaining after 30 mins by LC-MS/MS analysis. Type of data set: ADME. The settings on record: liver microsomes, read-out: Stability. Put shortly: as §2
Data set [12] in a line: Metabolic stability in human liver microsome assessed as intrinsic clearance measured for 30 mins by LC-MS/MS analysis. Particulars: liver microsomes, read-out: CLH. Format: ADME. Put shortly: as §2

One may read the MIC90 as the lowest concentration that inhibits either 90% of growth or 90% of the strains tested, depending on the study. With `O=C(NCc1cccc(Cl)c1)c1c[nH]c2c([N+](=O)[O-])cc(C(F)(F)F)cc2c1=O`, the MIC90 in data set [1] is more than 125 µM; in [2], 2.99 µM (≈ 1.27 µg/mL).
Regarding `O=C(NCc1ccc(Cl)cc1)c1c[nH]c2c([N+](=O)[O-])cc(C(F)(F)F)cc2c1=O`, the results for the MIC90 in [1] and in data set [2] were more than 125 µM and 7.4 µM (≈ 3.15 µg/mL), respectively.
For `CCOC(=O)c1c[nH]c2c([N+](=O)[O-])cc(C(F)(F)F)cc2c1=O`, the MIC90 in [1] and in data set [2] was less than 0.244 µM in each case.
For `NNC(=O)c1c[nH]c2c([N+](=O)[O-])cc(C(F)(F)F)cc2c1=O`, the MIC90 in data set [1] and in [2] was more than 125 µM in each case.
Usually logP stands for the decadic logarithm of the partition coefficient of the neutral form, usually between octanol and water. A higher logP goes with a more lipophilic compound. As a reminder, the solubility (thermodynamic) is solubility found after equilibrating the solid with the medium. In general, CC50 refers to the concentration that lowers cell viability or growth by half. On to `O=C(NCCc1ccc(F)cc1)c1c[nH]c2c([N+](=O)[O-])cc(C(F)(F)F)cc2c1=O`, for which the results for the MIC90 in data set [1], in [2] and in [7] were less than 0.244 µM, 0.9 µM (≈ 0.381 µg/mL) and 2 µM, respectively. The molecule further yielded a log partition coefficient (logP) at 2 h in data set [3] of 4. For the same molecule, the remaining at 0.5 h is 75% in data set [4], 56% in data set [5] and 73% in [11]. The solubility (thermodynamic) at 24 h in data set [6] was less than 5 µM. Further, the microsomal CLint in data set [8] amounted to 23.4 µL/min/mg; in data set [10], 48.8 µL/min/mg; in [12], 25.9 µL/min/mg. In addition, the half-maximal cytotoxic concentration (CC50) at 20 h in [9] was more than 20 µM.
Turning to `O=C(Nc1cccc(C(F)(F)F)c1)c1cnc2c([N+](=O)[O-])cc(C(F)(F)F)cc2c1Cl`, the MIC90 is 0.7 µM (≈ 0.325 µg/mL) in [1] and 31.2 µM (≈ 14.5 µg/mL) in data set [2].
As for `Cc1cccc(CNC(=O)c2c[nH]c3c([N+](=O)[O-])cc(C(F)(F)F)cc3c2=O)c1`, the MIC90 in data set [1] is less than 0.244 µM; in data set [2] it was 2.9 µM (≈ 1.18 µg/mL).
With `O=C(NCc1ccc(F)cc1)c1c[nH]c2c([N+](=O)[O-])cc(C(F)(F)F)cc2c1=O`, the MIC90 is more than 125 µM in data set [1] and 8.1 µM (≈ 3.32 µg/mL) in data set [2].
As to `O=C(NCc1ccc(F)c(F)c1)c1c[nH]c2c([N+](=O)[O-])cc(C(F)(F)F)cc2c1=O`, the MIC90 in data set [1] was 7 µM (≈ 2.99 µg/mL); in [2], 31.3 µM (≈ 13.4 µg/mL).
The matching figures for `CO[C@H]1/C=C/O[C@@]2(C)Oc3c(C)c(O)c4c(O)c(c(/C=N/N5CCN(C)CC5)c(O)c4c3C2=O)NC(=O)/C(C)=C\C=C\[C@H](C)[C@H](O)[C@@H](C)[C@@H](O)[C@@H](C)[C@H](OC(C)=O)[C@@H]1C` [RIFAMPIN]: 0.01 µM (≈ 0.00823 µg/mL) and 0.01 µM (≈ 0.00823 µg/mL).
For `O=c1c(Br)c[nH]c2c([N+](=O)[O-])cc(C(F)(F)F)cc12`, the MIC90 was determined as 1.6 µM (≈ 0.539 µg/mL) in data set [1] and 16 µM (≈ 5.39 µg/mL) in data set [2].
Consider `O=C(NCc1ccccc1Cl)c1c[nH]c2c([N+](=O)[O-])cc(C(F)(F)F)cc2c1=O`, for which the results for the MIC90 in data set [1] and in [2] were 0.5 µM (≈ 0.213 µg/mL) and 0.8 µM (≈ 0.341 µg/mL), respectively.
By logD is commonly meant the decadic logarithm of the distribution of all forms, ionised or not, between an organic phase and buffer at a given pH. High values mean a more lipophilic compound, low ones a more hydrophilic compound. With `O=C(NCCc1ccc(C(F)(F)F)cc1)c1c[nH]c2c([N+](=O)[O-])cc(C(F)(F)F)cc2c1=O`, the MIC90 in data set [1] is less than 0.244 µM; in data set [2], less than 0.244 µM; in data set [7], 0.9 µM. Moreover, the log distribution coefficient (logD) at 2 h in data set [3] was found to be 4.4. In addition, the remaining at 0.5 h was 68% in [4], 67% in data set [5] and 68% in data set [11]. The molecule also displayed a thermodynamic solubility at 24 h in [6] of less than 5 µM. The microsomal CLint in data set [8] amounted to 33.2 µL/min/mg; in [10], 33.3 µL/min/mg; in [12], 31.7 µL/min/mg. Moreover, the CC50 at 20 h in data set [9] was more than 20 µM.
Consider `NNC(=O)c1ccncc1` [ISONIAZID], for which, in data set [7], the MIC90 was found to be 3.5 µM.
With `O=c1cc[nH]c2c([N+](=O)[O-])cc(C(F)(F)F)cc12`, the MIC90 in data set [1] was determined as 62.5 µM (≈ 16.1 µg/mL); in data set [2], 16 µM (≈ 4.13 µg/mL).
With `O=C(NCCc1ccc(Cl)cc1)c1c[nH]c2c([N+](=O)[O-])cc(C(F)(F)F)cc2c1=O`, the MIC90 in [1] is less than 0.244 µM; in data set [2], less than 0.244 µM; in data set [7], 1.9 µM. The molecule further came in with a logD at 2 h in data set [3] of 4.3. For the same molecule, the values for the remaining at 0.5 h in data set [4], in [5] and in [11] were 80%, 76% and 75%, respectively. In addition, the thermodynamic solubility at 24 h in data set [6] is less than 5 µM. The microsomal CLint in data set [8] was 18.4 µL/min/mg; in data set [10] it was 23 µL/min/mg; in data set [12], 24.3 µL/min/mg. Besides, the CC50 at 20 h in data set [9] was more than 20 µM.
On to `O=C(NCc1cccc(F)c1)c1c[nH]c2c([N+](=O)[O-])cc(C(F)(F)F)cc2c1=O`, for which the MIC90 is 0.5 µM (≈ 0.205 µg/mL) in data set [1] and 3 µM (≈ 1.23 µg/mL) in data set [2].
For `Cc1ccc(CCNC(=O)c2c[nH]c3c([N+](=O)[O-])cc(C(F)(F)F)cc3c2=O)cc1`, the MIC90 in data set [1] was more than 125 µM; in data set [2], 0.244 µM (≈ 0.102 µg/mL).
As to `COc1c(N2C[C@@H]3CCCN[C@@H]3C2)c(F)cc2c(=O)c(C(=O)O)cn(C3CC3)c12` [MOXIFLOXACIN], in [7], the MIC90 is 0.1 µM.
Regarding `O=C(O)c1c[nH]c2c([N+](=O)[O-])cc(C(F)(F)F)cc2c1=O`, the MIC90 is 62.5 µM (≈ 18.9 µg/mL) in data set [1] and more than 125 µM in data set [2].

The record behind these values is ChEMBL document CHEMBL5620388, “Quinolone analogues of benzothiazinone: Synthesis, antitubercular structure-activity relationship and ADME profiling” (Eur J Med Chem, 2023).
